Data: ChEMBL document CHEMBL1147243, “Antitumor agents. 228. five new agarofurans, Reissantins A-E, and cytotoxic principles from Reissantia buchananii” (2003)
In brackets after ≈: the same amount, converted by molar mass. Activity calls are given as the source filed them. No cut-off for these calls is given here.

Key:
[1] = Cytotoxicity against human U87MG cells after 3 days by SRB assay; type: functional, U-87MG ATCC; details: U-87 MG, 72 h, read-out: ED50 (the source's name)
Outline: (§1)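 Freshly trypsinized cells from T-25 stock cultures were seeded at 1500-7500 cells/well with compound added from DMSO-diluted stock. The medium was RPMI-1640 with 25 mM HEPES, 0.25% sodium bicarbonate, 10% FBS and 100 µg/mL kanamycin. After 3 days, attached cells were fixed with cold 50% TCA, stained with 0.4% SRB, and the bound dye solubilized and read at 562 nm. ED50 is the concentration giving 50% growth reduction.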

MCF7 = assay: Cytotoxicity against human MCF7 cells after 3 days by SRB assay; type: functional; details: MCF7, 72 h, read-out: ED50 (the source's name)
Outline: (§2)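 Tumour lines kept in RPMI-1640 with 25 mM HEPES, 0.25% sodium bicarbonate, 10% FBS and 100 µg/mL kanamycin. Freshly trypsinized cells were seeded at 1500-7500 per well with compound from DMSO-diluted stock. After 3 days, attached cells were fixed with cold 50% TCA, stained with 0.4% SRB, and the bound dye was solubilized and read at 562 nm. ED50 is the concentration giving 50% growth reduction.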

1A9/ptx-10 [2] = assay: Cytotoxicity against human 1A9/PTX10 cells after 6 days by SRB assay; type: functional; details: 1A9/ptx-10, 144 h, read-out: ED50 (the source's name)
Outline: (§3)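 Cells were grown in RPMI-1640 supplemented with 25 mM HEPES, 0.25% sodium bicarbonate, 10% FBS and 100 µg/mL kanamycin. Freshly trypsinized cells were plated at 1500-7500 per well with compound from DMSO-diluted stock over a 6-day assay period. Cells were fixed with cold 50% TCA and stained with 0.4% SRB, and the solubilized dye was read at 562 nm. ED50 is the concentration reducing growth by 50%.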

HCT-8 [3] = assay: Cytotoxicity against human HCT8 cells after 3 days by SRB assay; type: functional; details: HCT-8, 72 h, read-out: ED50 (the source's name); outline: as §2
PC-3 = assay: Cytotoxicity against human PC3 cells after 3 days by SRB assay; type: functional; details: PC-3, 72 h, read-out: ED50 (the source's name); outline: as §2
[4] = Cytotoxicity against human KBVIN cells after 3 days by SRB assay; type: functional; details: 72 h, read-out: ED50 (the source's name); outline: as §1
1A9 [5] = assay: Cytotoxicity against human 1A9 cells after 3 days by SRB assay; type: functional; details: 1A9, 72 h, read-out: ED50 (the source's name); outline: as §2
KB = assay: Cytotoxicity against human KB cells after 3 days by SRB assay; type: functional; details: 72 h, read-out: ED50 (the source's name); outline: as §2
1A9/ptx-10 [6] = assay: Cytotoxicity against human 1A9/PTX10 cells after 3 days by SRB assay; type: functional; details: 1A9/ptx-10, 72 h, read-out: ED50 (the source's name); outline: as §2
1A9 [7] = assay: Cytotoxicity against human 1A9 cells after 6 days by SRB assay; type: functional; details: 1A9, 144 h, read-out: ED50 (the source's name); outline: as §3
A549 = assay: Cytotoxicity against human A549 cells after 3 days by SRB assay; type: functional; details: A549, 72 h, read-out: ED50 (the source's name); outline: as §2
U-87MG ATCC = assay: Cytotoxicity against human U87MG cells at 20 ug/ml after 3 days by SRB assay; type: functional, cell-based
KBVIN = assay: Cytotoxicity against human KBVIN cells at 20 ug/ml after 3 days by SRB assay; type: functional, cell-based
HCT-8 [8] = assay: Cytotoxicity against human HCT8 cells at 20 ug/ml after 3 days by SRB assay; type: functional, cell-based
1A9 [9] = assay: Cytotoxicity against human 1A9 cells at 20 ug/ml after 6 days by SRB assay; type: functional, cell-based

SMILES | EC50 [1] | EC50 (MCF7) | EC50 (1A9/ptx-10 [2]) | EC50 (HCT-8 [3]) | EC50 (PC-3) | EC50 [4] | EC50 (1A9 [5]) | EC50 (KB) | EC50 (1A9/ptx-10 [6]) | EC50 (1A9 [7]) | EC50 (A549) | Activity (U-87MG ATCC) | Activity (KBVIN) | Activity (HCT-8 [8]) | Activity (1A9 [9])
CC(=O)O[C@H]1[C@@H]2[C@@H](OC(=O)c3ccc(=O)n(C)c3)[C@@]3(OC2(C)C)[C@](C)([C@H]1OC(=O)c1ccccc1)[C@@H](OC(C)=O)[C@@H](OC(=O)c1ccccc1)C[C@]3(C)O [REISSANTIN B] | > 20 µg/mL | > 20 µg/mL | 15.3 µg/mL (≈ 20.5 µM) | > 20 µg/mL | > 20 µg/mL | 17.1 µg/mL (≈ 22.9 µM) | 17.1 µg/mL (≈ 22.9 µM) | 11.7 µg/mL (≈ 15.7 µM) | > 20 µg/mL | 13.7 µg/mL (≈ 18.4 µM) | 15.3 µg/mL (≈ 20.5 µM) | – | – | – | –
COC(=O)[C@]1(C)CC[C@]2(C)CC[C@]3(C)C4=CC=C5C(=CC(=O)C(O)=C5C)[C@]4(C)CC[C@@]3(C)[C@@H]2C1 [PRISTIMERIN] | 0.17 µg/mL (≈ 0.366 µM) | 0.14 µg/mL (≈ 0.301 µM) | 0.076 µg/mL (≈ 0.164 µM) | 0.15 µg/mL (≈ 0.323 µM) | 0.23 µg/mL (≈ 0.495 µM) | 0.29 µg/mL (≈ 0.624 µM) | 0.1 µg/mL (≈ 0.215 µM) | 0.1 µg/mL (≈ 0.215 µM) | 0.11 µg/mL (≈ 0.237 µM) | 0.11 µg/mL (≈ 0.237 µM) | 0.31 µg/mL (≈ 0.667 µM) | – | – | – | –
CC(=O)O[C@H]1[C@@H]2[C@@H](OC(=O)c3ccc(=O)n(C)c3)[C@@]3(OC2(C)C)[C@@](C)([C@@H](OC(C)=O)CC[C@]3(C)O)[C@H]1OC(=O)c1ccccc1 [REISSANTIN A] | – | > 20 µg/mL | > 20 µg/mL | > 20 µg/mL | > 20 µg/mL | – | > 20 µg/mL | > 20 µg/mL | > 20 µg/mL | > 20 µg/mL | > 20 µg/mL | inactive | inactive | – | –
CC[C@H](CC[C@@H](C)[C@H]1CC[C@H]2[C@@H]3CC=C4C[C@@H](O)CC[C@]4(C)[C@H]3CC[C@]12C)C(C)C [BETA-SITOSTEROL] | > 20 µg/mL | > 20 µg/mL | 9.5 µg/mL (≈ 22.9 µM) | > 20 µg/mL | > 20 µg/mL | > 20 µg/mL | 16.8 µg/mL (≈ 40.5 µM) | > 20 µg/mL | 20 µg/mL (≈ 48.2 µM) | 10.6 µg/mL (≈ 25.6 µM) | > 20 µg/mL | – | – | – | –
COC(=O)[C@]1(C)CC[C@]2(C)CC[C@]3(C)C4=CC(=O)c5c(cc(O)c(O)c5C)[C@]4(C)CC[C@@]3(C)[C@@H]2C1 | > 20 µg/mL | 12.8 µg/mL (≈ 26.6 µM) | 7.1 µg/mL (≈ 14.8 µM) | 14.1 µg/mL (≈ 29.3 µM) | > 20 µg/mL | 16.6 µg/mL (≈ 34.5 µM) | 11.7 µg/mL (≈ 24.3 µM) | 14.5 µg/mL (≈ 30.2 µM) | 12.4 µg/mL (≈ 25.8 µM) | 10.7 µg/mL (≈ 22.3 µM) | 16.4 µg/mL (≈ 34.1 µM) | – | – | – | –
CC(=O)O[C@H]1CC[C@](C)(O)[C@]23OC(C)(C)[C@H]([C@H](O)[C@H](OC(=O)c4ccccc4)[C@]12C)[C@H]3O [REISSANTIN D] | – | 16.2 µg/mL (≈ 36.1 µM) | > 20 µg/mL | – | > 20 µg/mL | – | > 20 µg/mL | > 20 µg/mL | > 20 µg/mL | > 20 µg/mL | > 20 µg/mL | inactive | inactive | inactive | –
CC(=O)O[C@H]1[C@@H]2[C@@H](O)[C@@]3(OC2(C)C)[C@@](C)([C@@H](OC(C)=O)CC[C@]3(C)O)[C@H]1OC(=O)c1ccccc1 [REISSANTIN E] | – | > 20 µg/mL | > 20 µg/mL | > 20 µg/mL | > 20 µg/mL | 16.5 µg/mL (≈ 33.6 µM) | > 20 µg/mL | 14.4 µg/mL (≈ 29.4 µM) | > 20 µg/mL | – | > 20 µg/mL | inactive | – | – | inactive
CC(=O)O[C@H]1C(=O)[C@@]2(C)[C@H]([C@H](OC(=O)c3ccccc3)[C@]3(O)C[C@H](OC(=O)[C@H](O)[C@@H](NC(=O)c4ccccc4)c4ccccc4)C(C)=C1C3(C)C)[C@]1(OC(C)=O)CO[C@@H]1C[C@@H]2O [PACLITAXEL] | – | – | – | 0.011 µg/mL (≈ 0.0129 µM) | – | – | 0.002 µg/mL (≈ 0.00234 µM) | 0.001 µg/mL (≈ 0.00117 µM) | – | 0.041 µg/mL (≈ 0.048 µM) | 0.005 µg/mL (≈ 0.00586 µM) | – | – | – | –
CC1=C(O)C(=O)C=C2C1=CC=C1[C@@]2(C)CC[C@@]2(C)[C@@H]3C[C@](C)(C(=O)O)CC[C@]3(C)CC[C@]12C [CELASTROL] | 0.22 µg/mL (≈ 0.488 µM) | 0.21 µg/mL (≈ 0.466 µM) | 0.11 µg/mL (≈ 0.244 µM) | 0.23 µg/mL (≈ 0.51 µM) | 0.27 µg/mL (≈ 0.599 µM) | 0.34 µg/mL (≈ 0.755 µM) | 0.091 µg/mL (≈ 0.202 µM) | 0.2 µg/mL (≈ 0.444 µM) | 0.1 µg/mL (≈ 0.222 µM) | 0.11 µg/mL (≈ 0.244 µM) | 0.25 µg/mL (≈ 0.555 µM) | – | – | – | –
CC1(C)CC[C@]2(C)CC[C@]3(C)C(=CC[C@@H]4[C@@]5(C)CC[C@H](O)C(C)(C)C5C(=O)C[C@]43C)[C@H]2C1 (some centres undefined) | 6.7 µg/mL (≈ 15.2 µM) | 14.6 µg/mL (≈ 33.1 µM) | 11.2 µg/mL (≈ 25.4 µM) | 13.7 µg/mL (≈ 31.1 µM) | 15.1 µg/mL (≈ 34.3 µM) | 14.7 µg/mL (≈ 33.4 µM) | 11.4 µg/mL (≈ 25.9 µM) | 13 µg/mL (≈ 29.5 µM) | 11 µg/mL (≈ 25 µM) | 11.3 µg/mL (≈ 25.6 µM) | 13.3 µg/mL (≈ 30.2 µM) | – | – | – | –
